This note sets out measurements from ChEMBL document CHEMBL3877339, “Efficient Semisynthesis of (-)-Pseudoirroratin A from (-)-Flexicaulin A and Assessment of Their Antitumor Activities” (ACS Med Chem Lett, 2017).

The source made the active and inactive calls. No cut-off for these calls is given here.

In one data set the test system is HT-29. The data set is described as follows: (§1) Cytotoxicity against human HT-29 cells assessed as reduction in cell viability after 48 hrs by MTT assay. It is filed as functional, cell-based. The method, boiled down:
(§2)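 MTT viability assay over a compound concentration series in colorectal carcinoma cells; IC50 taken from dose–response curves. Mean ± SD of three separate experiments.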
For orientation: Tetrazolium assays rely on reduction of a dye to a coloured formazan, in cell work by metabolically active cells.

Data set [1] in a line: as §1. The format is functional, cell-based. As to conditions: HT-29, 48 h. In outline: as §2
Data set [2] is described as follows: (§3) Cytotoxicity against human HCT116 cells assessed as reduction in cell viability after 48 hrs by MTT assay. The format is functional, cell-based. The settings on record: HCT-116, 48 h. The method, boiled down:
as §2

Data set [3] deals with HCT-116. The data set is described as §3. The format is functional, cell-based. The method, boiled down: as §2
The subject of another data set is Mus musculus. The data set is described as follows: Toxicity in BALB/c mouse xenografted with human HCT116 cells assessed as change in body weight at 20 mg/kg, ip administered every other day for 14 days. The format is organism-based, HCT-116. As to conditions: in vivo, 336 h. On the technique in general: In xenograft studies the graft and the host belong to different species.

The test system of data set [4] is HCT-116. The data set is described as follows: Antiproliferative activity against human HCT116 cells at 2.5 ug/ml by light microscopic method. The format is functional, cell-based. The method, boiled down:
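HCT-116 cells grown at relatively high density, untreated or compound-treated, then viewed by light microscopy at 10× magnification.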

In data set [5] the test system is HCT-116. The data set is described as follows: Induction of apoptosis in human HCT116 cells assessed as early apoptotic cells at 0.5 ug/ml after 48 hrs by Annexin V-FITC/propidium iodide staining based flow cytometry (reference value: 3.7%). The format is functional. A general note: A flow cytometer gives signals particle by particle.
In data set [6] the test system is HCT-116. The data set is described as follows: Induction of apoptosis in human HCT116 cells assessed as late apoptotic cells at 1 ug/ml after 48 hrs by Annexin V-FITC/propidium iodide staining based flow cytometry (reference value: 3.6%). The format is functional.
Data set [7] concerns HCT-116. The data set is described as follows: Induction of apoptosis in human HCT116 cells assessed as necrotic cells at 2 ug/ml after 48 hrs by Annexin V-FITC/propidium iodide staining based flow cytometry (reference value: 1.3%). It is filed as functional.
In data set [8] the test system is HCT-116. The data set is described as follows: Induction of apoptosis in human HCT116 cells assessed as early apoptotic cells at 1 ug/ml after 48 hrs by Annexin V-FITC/propidium iodide staining based flow cytometry (reference value: 3.7%). The format is functional.
Data set [9] has as its system HCT-116. The data set is described as follows: Induction of apoptosis in human HCT116 cells assessed as necrotic cells at 1 ug/ml after 48 hrs by Annexin V-FITC/propidium iodide staining based flow cytometry (reference value: 1.3%). It is filed as functional.
Data set [10] has as its system HCT-116. The data set is described as follows: Induction of apoptosis in human HCT116 cells assessed as necrotic cells at 0.5 ug/ml after 48 hrs by Annexin V-FITC/propidium iodide staining based flow cytometry (reference value: 1.3%). It is filed as functional.
Data set [11] has as its system HCT-116. The data set is described as follows: Induction of apoptosis in human HCT116 cells assessed as early apoptotic cells at 2 ug/ml after 48 hrs by Annexin V-FITC/propidium iodide staining based flow cytometry (reference value: 3.7%). The format is functional.
Data set [12] deals with HCT-116. The data set is described as follows: Induction of apoptosis in human HCT116 cells assessed as early apoptotic cells at 10 ug/ml after 48 hrs by Annexin V-FITC/propidium iodide staining based flow cytometry (reference value: 3.7%). The format is functional.
Data set [13] has as its system HCT-116. The data set is described as follows: Induction of apoptosis in human HCT116 cells cytoplasmic extract assessed as decrease in survivin expression at 0.3125 to 2.5 ug/ml after 48 hrs by Western blot method. The format is functional, cell-based. The method, boiled down:
(§4)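 HCT-116 cells treated at 0–2.5 μg/mL, then split into cytoplasmic and nuclear extracts for Western blotting. The cytoplasmic fraction was probed for cleaved PARP, cleaved caspase-3, phospho-ERK and survivin, with α-tubulin as loading control. The nuclear fraction was probed for HDAC1, with histone H3 as loading control.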

Data set [14] deals with HCT-116. The data set is described as follows: Induction of apoptosis in human HCT116 cells cytoplasmic extract assessed as increase in cleaved PARP expression at 0.3125 to 2.5 ug/ml after 48 hrs by Western blot method. The format is functional, cell-based. In outline: as §4
Data set [15] relates to HCT-116. The data set is described as follows: Induction of apoptosis in human HCT116 cells cytoplasmic extract assessed as increase in cleaved caspase-3 expression at 0.3125 to 2.5 ug/ml after 48 hrs by Western blot method. The format is functional, cell-based. The method, boiled down:
as §4

Data set [16] has as its system HCT-116. The data set is described as follows: Induction of apoptosis in human HCT116 cells after 48 hrs by Annexin V-FITC/propidium iodide staining based flow cytometry. The format is functional, cell-based.
The nature of data set [17]: Downregulation of HDAC1 expression in human HCT116 cells nuclear extract at >0.625 ug/ml after 48 hrs by Western blot method. The format is functional, cell-based. The settings on record: HCT-116. The method, boiled down:
as §4

The subject of data set [18] is HCT-116. The data set is described as follows: Antitumor activity against human HCT116 cells xenografted in BALB/c nude mouse assessed as inhibition of tumor weight at 20 mg/kg, ip administered every other day for 14 days. It is filed as functional, organism-based. The method, boiled down: (§5)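 HCT-116 cells implanted subcutaneously in the flanks of nude mice. Compound given intraperitoneally at 20 mg/kg every other day for 14 days; controls got vehicle. Tumour volume measured per animal at set time points, and tumours excised at study end; mean ± SD, n = 10 per group.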

Data set [19] relates to HCT-116. The data set is described as follows: Induction of apoptosis in human HCT116 cells assessed as early apoptotic cells at 5 ug/ml after 48 hrs by Annexin V-FITC/propidium iodide staining based flow cytometry (reference value: 3.7%). It is filed as functional.
Data set [20] concerns HCT-116. The data set is described as follows: Induction of apoptosis in human HCT116 cells assessed as late apoptotic cells at 5 ug/ml after 48 hrs by Annexin V-FITC/propidium iodide staining based flow cytometry (reference value: 3.6%). The format is functional.
The subject of data set [21] is HCT-116. The data set is described as follows: Induction of apoptosis in human HCT116 cells assessed as necrotic cells at 10 ug/ml after 48 hrs by Annexin V-FITC/propidium iodide staining based flow cytometry (reference value: 1.3%). It is filed as functional.
In data set [22] the test system is HCT-116. The data set is described as follows: Antitumor activity against human HCT116 cells xenografted in BALB/c nude mouse assessed as inhibition of tumor volume at 20 mg/kg, ip administered every other day for 14 days. The format is functional, organism-based. In outline:
as §5

Data set [23] has as its system HCT-116. The data set is described as follows: Induction of apoptosis in human HCT116 cells assessed as late apoptotic cells at 2 ug/ml after 48 hrs by Annexin V-FITC/propidium iodide staining based flow cytometry (reference value: 3.6%). It is filed as functional.
Data set [24] has as its system HCT-116. The data set is described as follows: Induction of apoptosis in human HCT116 cells assessed as late apoptotic cells at 10 ug/ml after 48 hrs by Annexin V-FITC/propidium iodide staining based flow cytometry (reference value: 3.6%). The format is functional.
Data set [25] concerns HCT-116. The data set is described as follows: Induction of apoptosis in human HCT116 cells assessed as late apoptotic cells at 0.5 ug/ml after 48 hrs by Annexin V-FITC/propidium iodide staining based flow cytometry (reference value: 3.6%). It is filed as functional.
Data set [26] concerns HCT-116. The data set is described as follows: Increase in ERK phosphorylation in human HCT116 cells cytoplasmic extract at 0.3125 to 2.5 ug/ml after 48 hrs by Western blot method. The format is cell-based. The method, boiled down: as §4
In data set [27] the test system is HCT-116. The data set is described as follows: Induction of apoptosis in human HCT116 cells assessed as necrotic cells at 5 ug/ml after 48 hrs by Annexin V-FITC/propidium iodide staining based flow cytometry (reference value: 1.3%). The format is functional.

Consider `C=C1C(=O)[C@@]23[C@H](O)C[C@@H]4C(C)(C)CCC[C@@]4(COC(C)=O)[C@@H]2[C@@H](O)C[C@@H]1[C@H]3O` [FLEXICANLIN A], for which the Activity result with HT-29 is “Dose-dependent effect”; in the data set with HCT-116 [3] it was “Dose-dependent effect”; with Mus musculus, “Non-Toxic”. The IC50 (usually the point on the concentration scale where inhibition reaches its midpoint) in data set [1] turned out to be 10.5 µM; in [2], 7.3 µM. Further, the outcome with HCT-116 [4] was Active.
Take `C=C1C(=O)[C@]23[C@H](O)C[C@@H]4C(C)(C)CCC[C@]45CO[C@](O)(C[C@@H]1[C@H]2O)[C@@H]53` [PSEUDOIRRORATIN A]: the Activity was 8.5% in the data set on HCT-116 [5]; 17% with HCT-116 [6]; 14.7% in the data set on HCT-116 [7]; “Dose-dependent effect” in the data set on HT-29; 10% in the data set on HCT-116 [8]; 11.1% in the data set with HCT-116 [9]. Moreover, the Activity with HCT-116 [10] is 3.1%; in the data set on HCT-116 [11] it was 18.3%; in the data set with HCT-116 [3] it was “Dose-dependent effect”; with HCT-116 [12], 33.9%; in the data set on HCT-116 [16] it was “Dose-dependent effect”; with Mus musculus, “Non-Toxic”. In addition, the Activity in the data set with HCT-116 [19] is listed as 26.2%; in the data set with HCT-116 [20], 24.7%; with HCT-116 [21] it was 13.8%; in the data set with HCT-116 [23], 27.8%; with HCT-116 [24] it was 30.2%; with HCT-116 [25] it was 5.3%. Besides, the Activity in the data set with HCT-116 [27] turned out to be 21.1%. Besides, the IC50 in data set [1] is 5.9 µM; in [2], 4.9 µM. In addition, the outcome (with HCT-116 [13]; in the data set with HCT-116 [14]; in the data set with HCT-116 [15]; in [17]; with HCT-116 [18]; in the data set with HCT-116 [22]) was Active. The result in the data set on HCT-116 [26] and in the data set with HCT-116 [4] was Active.
